Compound activity deposited in PubChem by Broad Institute.
INS-1E ATP HTS = INS-1E beta cell protection from cytokine death. AID 488910. 0.1% of 20,000 active. INS-1E cytokine-induced death, ATP luminescence, 48 h; normalised: neutral wells 0, positive control 100. protection from cytokine-induced ATP loss, % at 10 µM;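 active means mean replicate protection from cytokine-induced ATP loss at least 50% and at least 75% of replicates each reaching 50%; inconclusive means meets only one of the two criteria, mean or replicate share; inactive means fails both the mean and replicate share criteria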
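Assay system: INS-1E rat cells / Quantity: 8000 cells per well / Medium: RPMI without phenol red, 5% FBS / Probe or stimulus: three-cytokine cocktail (IFN-γ, TNF-α, IL-1β) / Dosing: one compound concentration, pin transfer / Timing: 48 h co-treatment, 10 min post-lysis read / Technique: CellTiter-Glo luminescence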
T cruzi HTS = inhibitors of intracellular Trypanosoma cruzi; AID 651903; intracellular Trypanosoma cruzi in host cells, plate reader; 4.9% of 22,000 active; activity score (inhibition), % at 5.01 µM; in the data active means activity score above about 55%; inconclusive means no clear call, values can overlap the other calls;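 further: parasites and compound incubated about four days before reading; 0% = median of neutral control wells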
A1 apoptosis 2 = blocks A1, raising caspase activity. caspase activation, % (test concentration not listed). 24,000 tested, under 10 active. MEF A1-2A-BIM cells, caspase-Glo luminescence, 3 h; percent of clofoctol response, DMSO zero; in the data active means caspase activation above about 5.9%; inconclusive means no clear call, values can overlap the other calls; inactive means below about 2.2%
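Material: A1-2A-BIM-expressing MEF cells. Buffer or medium: RPMI-1640 plus 10% FBS. Incubation: cells settled overnight, compound exposure 3 h at 37 °C, 5% CO2. Signal: Caspase-Glo 3/7 luminescence, 1 h at room temperature.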
* hit, by the source's call; ? = inconclusive; . = no result shown. This is one part of a sample in which hits are shown more often than they occur.

SMILES	INS-1E ATP HTS	T cruzi HTS	A1 apoptosis 2
C[C@@H]1CCCCO[C@H](CN(C)C(=O)Nc2ccc(C(F)(F)F)cc2)[C@@H](C)CN([C@H](C)CO)C(=O)c2cc(NC(=O)CCC(F)(F)F)ccc2O1	-12	66*	1
Cc1ncc(CO)c(/C=N/NC(=O)CCCCCC(=O)O)c1O	0	-18	1
O=C(NO)c1cccc(C(=O)N/N=C/c2ccccc2C(=O)O)c1	-11	-5	-5
C[C@H](CO)N1C[C@H](C)[C@H](CN(C)C)Oc2ncc(-c3ccc(F)cc3)cc2C1=O	.	65*	0
O=C(N/N=C/c1ccc(S(=O)(=O)O)o1)c1ccccc1O	-37	0	.
C[C@@H]1CN([C@@H](C)CO)C(=O)CCCn2nncc2CO[C@H]1CN(C)S(=O)(=O)c1ccc(Oc2ccccc2)cc1	.	8	0
C[C@H]1CN([C@@H](C)CO)C(=O)Cc2cc(NC(=O)CCCCCC(=O)Nc3ccccc3N)ccc2O[C@H]1CN(C)Cc1ccccc1	.	.	-1
C[C@@H]1CN([C@@H](C)CO)C(=O)c2cccc(NC(=O)c3ccncc3)c2O[C@H]1CN(C)C(=O)Nc1cccc2ccccc12	12	9	0
C[C@@H]1CN([C@H](C)CO)C(=O)Cc2cc(NC(=O)Nc3cccc4ccccc34)ccc2O[C@@H]1CN(C)C(=O)Nc1ccc(C(F)(F)F)cc1	-6	26	.
Cc1noc(C)c1S(=O)(=O)Nc1ccc2c(c1)CC(=O)N([C@H](C)CO)C[C@@H](C)[C@H](CN(C)Cc1ccc(C(=O)Nc3ccccc3N)cc1)O2	-2	28	-1
C[C@@H]1CN([C@@H](C)CO)C(=O)Cc2cc(NS(=O)(=O)c3ccc(Cl)cc3)ccc2O[C@@H]1CN(C)Cc1ccc(C(F)(F)F)cc1	-20	58*	0
C[C@H]1CCCCO[C@H](CN(C)C(=O)NC2CCCCC2)[C@@H](C)CN([C@@H](C)CO)C(=O)c2cc(NC(=O)Nc3ccc(C(F)(F)F)cc3)ccc2O1	.	.	0
COc1ccc(S(=O)(=O)Nc2ccc3c(c2)C(=O)N([C@H](C)CO)C[C@H](C)[C@@H](CN(C)Cc2ccc(C(F)(F)F)cc2)O3)cc1	-12	64*	-1
COc1ccc(NC(=O)N(C)C[C@@H]2Oc3ccc(NS(C)(=O)=O)cc3CC(=O)N([C@@H](C)CO)C[C@@H]2C)cc1	12	-10	-1
COc1cc(Br)c(/C=N/NC(=O)c2ccccn2)cc1OC	7	-4	0
O=C(CCCCCCC(=O)Nc1ccccc1O)N/N=C\c1ccc2ccccc2n1	4	12	0
C[C@@H]1CN([C@H](C)CO)C(=O)c2cccc(NC(=O)c3nc4ccccc4s3)c2O[C@H]1CN(C)Cc1ccc(C(F)(F)F)cc1	-60	62*	.
O=C(NO)c1ccc(C(=O)N/N=C/c2cccs2)cc1	-1	6	0
COc1ccc(NC(=O)Nc2cccc3c2O[C@@H](CN(C)Cc2ccc(Oc4ccccc4)cc2)[C@@H](C)CN([C@H](C)CO)C3=O)cc1	-48	63*	-2
O=C(CCCCCCC(=O)Nc1ccccc1O)N/N=C/c1ccc(-c2ccccc2)cc1	9	34	-1
O=C(Nc1ccccc1[N+](=O)[O-])c1ccc(CNc2nccc(-c3cccnc3)n2)cc1	.	.	1
O=C(N/N=C\c1cccc(O)c1O)c1ccccc1O	-133	68*	.
C[C@H](CO)N1C[C@H](C)[C@H](CN(C)S(=O)(=O)c2ccc(C#N)cc2)Oc2ncc(C#Cc3ccc(C(F)(F)F)cc3)cc2C1=O	-11	87*	1
COc1cccc(S(=O)(=O)N(C)C[C@@H]2Oc3ncc(-c4cccc(C(F)(F)F)c4)cc3C(=O)N([C@H](C)CO)C[C@@H]2C)c1	.	57*	.
C[C@H]1CN([C@@H](C)CO)C(=O)c2cccc(NC(=O)CCCCCC(=O)Nc3ccccc3N)c2O[C@@H]1CN(C)Cc1ccc(-c2ccccc2)cc1	-13	67*	1
SMILES	INS-1E ATP HTS	T cruzi HTS	A1 apoptosis 2
C[C@H](CO)N1C[C@H](C)[C@@H](CN(C)S(=O)(=O)c2ccc(Cl)cc2)Oc2c(NC(=O)c3nc4ccccc4s3)cccc2C1=O	-6	66*	-1
O=C(N/N=C/c1cccc(Br)c1)c1ccccc1O	-15	-14	-3
CC(C)NC(=O)Nc1cccc2c1O[C@H](CN(C)Cc1ccc(Oc3ccccc3)cc1)[C@H](C)CN([C@@H](C)CO)C2=O	-22	-1	0
C[C@H]1CN([C@@H](C)CO)C(=O)CCCn2nncc2CO[C@@H]1CN(C)S(=O)(=O)c1ccc(Oc2ccccc2)cc1	2	73*	1
COC(=O)CCCCCCC(=O)N/N=C/c1cc(Br)cc(OC)c1O	32	26	0
C[C@H]1CN([C@@H](C)CO)C(=O)Cc2cc(NC(=O)Nc3ccc(F)cc3)ccc2O[C@@H]1CN(C)Cc1ccc(Oc2ccccc2)cc1	-25	70*	.
COc1ccc(S(=O)(=O)Nc2ccc3c(c2)CC(=O)N([C@H](C)CO)C[C@H](C)[C@@H](CN(C)Cc2ccc(-c4ccccc4)cc2)O3)cc1	.	.	-1
C[C@@H]1CN([C@@H](C)CO)C(=O)Cc2cc(NC(=O)Nc3ccc(C(F)(F)F)cc3)ccc2O[C@@H]1CN(C)Cc1ccncc1	-17	69*	1
Cc1noc(C)c1NC(=O)N(C)C[C@@H]1Oc2ccc(NC(=O)Nc3ccc4c(c3)OCO4)cc2C(=O)N([C@H](C)CO)C[C@@H]1C	7	-17	0
C[C@H]1CN([C@@H](C)CO)C(=O)c2cccc(NC(=O)Nc3ccc(C(F)(F)F)cc3)c2O[C@@H]1CN(C)Cc1ccc(C(F)(F)F)cc1	-109	35	-2
CCCN(C)C[C@@H]1Oc2ncc(-c3cc4ccccc4o3)cc2C(=O)N([C@H](C)CO)C[C@@H]1C	.	?	1
O=C(N/N=C\c1cc(Br)ccc1O)c1ccccc1O	-129	47	.
COC(=O)C1=C/c2ccccc2C(C)N(Cc2ccc(OC)cc2)/C=C\1C(=O)OC (centres undefined)	.	.	1
C[C@@H]1CN([C@@H](C)CO)C(=O)c2cccc(NC(=O)c3nc4ccccc4s3)c2O[C@@H]1CN(C)S(=O)(=O)c1ccc(Cl)cc1	-58	55	-1
C[C@H]1CN([C@@H](C)CO)C(=O)Cc2cc(NS(=O)(=O)c3ccccc3)ccc2O[C@H]1CN(C)Cc1ccc(Cl)c(Cl)c1	-29	25	0
CCO[C@@H]1OC(C(=O)N2CCOCC2)=C[C@H](c2ccc3c(c2)OCO3)[C@H]1CCCO	.	.	1
